By IC50 is commonly meant the point on the concentration scale where inhibition reaches its midpoint.

Data set [1] concerns K562/MDR cells. Nature of the data set: MTT assay, K562/MDR cells. Format: cell-based, human. Particulars: K562/MDR vs K562. A general note: Tetrazolium dyes change colour on reduction, which living cells bring about.
In data set [2] the test system is Peripheral blood mononuclear cells (PBMCs). Nature of the data set: Trypan Blue dye exclusion, PBMCs. Particulars: 2 μM, 24 hours, mouse PBMCs. The format is cell-based. In a few lines:
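PBMCs from mouse blood isolated by Ficoll density gradient and seeded at 5×10^5 cells/well in 12-well plates in RPMI 1640 with 10% FBS. Treated with test compound (2, 4, 10 μM), PBS or melittin at 37°C for 24 h. Stained with 0.4% Trypan Blue for 5 min, washed three times in PBS and viewed by fluorescence microscopy.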

The subject of another data set is erythrocytes. Nature of the data set: Peptide binding assay. Format: cell-based. Particulars: mouse erythrocytes, 30 minutes, 37°C, flow cytometry. The essentials:
(§1)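 Cells (human lines or mouse erythrocytes) resuspended in PBS at 1×10^6/ml and exposed to FITC-labelled peptide at 37°C for 30 min in the dark. Washed in PBS and read by flow cytometry as mean fluorescence of 10,000 cells. Mean±SEM of three independent experiments.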
On the technique in general: Flow cytometry measures light scatter and fluorescence of single cells or particles in a stream.

Data set [3] deals with K562/MDR cells. Nature of the data set: Confocal laser scanning microscopy, K562/MDR. Format: cell-based, human. Particulars: incubation 30 minutes. The essentials: (§2)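 Cells exposed to FITC-labelled peptide for 30 min in the dark, harvested, rinsed three times in PBS and imaged at once by CLSM (488 nm argon excitation for FITC). For mitochondrial co-localisation, cells were then given 30 nM rhodamine 123 for 30 min in the dark, washed and imaged with 488 nm (FITC) and 525 nm (rhodamine 123) laser lines.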

In data set [4] the test system is Jurkat cells. Nature of the data set: Confocal laser scanning microscopy, Jurkat. Particulars: incubation 30 minutes. The format is cell-based, human. In a few lines:
as §2

A further data set has as its system HEK293 cells. Nature of the data set: Peptide binding assay. Format: cell-based, human. Particulars: HEK293, 30 minutes, 37°C, flow cytometry. The essentials: as §1
Data set [5] has as its system leukemia cells (K562, THP-1, and U937 cells). Particulars: read-out: IC50, anticancer activity in leukemia cells; cited from earlier work.
The test system of data set [6] is Jurkat cells. Kind of data set: LDH release, Jurkat. Particulars: CM4 treatment (3, 9, 30 μM). Format: cell-based, human. In a few lines:
(§3)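 Cells (1×10^5/mL) in RPMI 1640 held 4 h at 37°C, then exposed to peptide at 3, 9 or 30 μM for varying times. PBS and 2% Triton X-100 controls. Cell-free supernatant mixed with tetrazolium salt reagent; formazan read at 490 nm. Leakage % = [(A−C)/(P−C)]×100 (C = PBS, P = Triton). Mean±SEM of four independent experiments.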
On the technique in general: LDH in the medium is a marker of cell lysis.

Data set [7] deals with K562/MDR cells. Nature of the data set: LDH release, K562/MDR. The format is cell-based, human. Particulars: CM4 treatment (3, 9, 30 μM). In a few lines:
as §3

In a further data set the test system is non-cancer cells. Particulars: even at 120 μM; cited from earlier work.

Turning to `COc1cccc2c1C(=O)c1c(O)c3c(c(O)c1C2=O)C[C@@](O)(C(=O)CO)C[C@@H]3O[C@H]1C[C@H](N)[C@H](O)[C@H](C)O1` [doxorubicin], in the data set with K562/MDR cells [1], the “resistance of K562/MDR compared with K562 cells” value was “a certain resistence”.

For `CC[C@H](C)[C@H](NC(=O)CN)C(=O)NCC(=O)N[C@@H](C)C(=O)N[C@H](C(=O)N[C@@H](CC(C)C)C(=O)N[C@@H](CCCCN)C(=O)N[C@H](C(=O)N[C@@H](CC(C)C)C(=O)N[C@H](C(=O)N[C@H](C(=O)NCC(=O)N[C@@H](CC(C)C)C(=O)N1CCC[C@H]1C(=O)N[C@@H](C)C(=O)N[C@@H](CC(C)C)C(=O)N[C@H](C(=O)N[C@@H](CO)C(=O)N[C@@H](Cc1c[nH]c2ccccc12)C(=O)N[C@H](C(=O)N[C@@H](CCCCN)C(=O)N[C@@H](CCCNC(=N)N)C(=O)N[C@@H](CCCCN)C(=O)N[C@@H](CCCNC(=N)N)C(=O)N[C@@H](CCC(N)=O)C(=O)N[C@@H](CCC(N)=O)C(N)=O)[C@@H](C)CC)[C@@H](C)CC)[C@@H](C)O)[C@@H](C)O)C(C)C)C(C)C` [melittin], the “cytotoxicity of PBMCs” value in data set [2] came to 100%.

Consider “FITC-myristoyl-CM4: fluorescein isothiocyanate labeled myristoyl-CM4 (GRWKIFKKIEKVGQNIRDGIVKAGPAVAVVGQAATI; not fully specified; FITC, myristoyl, C-terminal amide)”, for which the “fluorescence intensity on cells” value in the data set with erythrocytes and with HEK293 cells was “very weak” each time. For the same molecule, the “FITC signal on the cells (CLSM)” value with K562/MDR cells [3] and in the data set with Jurkat cells [4] was “stronger than the FITC-CM4 signal” throughout.

Regarding “GRWKIFKKIEKVGQNIRDGIVKAGPAVAVVGQAATI-NH2 [CM4]”, the IC50 in data set [5] is 20 to 40 µM. Also, the LDH release result in the data set on Jurkat cells [6] and in the data set on K562/MDR cells [7] was “Virtually no LDH was released” in each case. In addition, the “cytotoxicity towards non-cancer cells” value in the data set with non-cancer cells is “no cytotoxicity”.

The record behind these values is publication PMC6612960 (Drug Design, Development and Therapy, 2019).
